Results: the RNAGym collection of RNA variant scans (doi:10.1101/gad.245936.114)
Fewer inactive variants are shown than the library holds.

B1: tRNA (parent)
chain: CUCUCGGUAGCCAAGUUGGUUUAAGGCGCAAGACUUUAAUUUAUCACUACGAAAUCUUGAGAUCGGGCGUUCGACUCGCCCCCGGGAGAUUUUUUCCUCGAGCAA

Variants of: B1
Experiment: nonsense suppression (GFP-seq) (ratio to wild type); higher = more function; SUP4oc tRNA, yeast GFP reporter sort-seq
Outline: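 Raffinose/galactose medium with 80 mg/L adenine was used to grow yeast carrying genome-integrated tRNA variants (~3% random-mutation library), RFP, and a galactose-driven GFP ochre reporter. Cells went into GFP/RFP bins, which were Illumina-sequenced, and variants with ≥100 reads and ≥30 cells were scored. Nonsense suppression (GFPSEQ) is the per-bin median GFP/RFP weighted by estimated cell share and expressed relative to the unmutated parent tRNA.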

Variant | nonsense suppression
C5G A33G G65A G66C | ≤ 0.026
C5G G66U U71C | ≤ 0.026
U4G U71A | 0.0967
U4A A9U | 0.2
C3U A89C | 0.0874
C5A G7U U17C | ≤ 0.026
U4C C11U | 0.109
C3U G6U | 0.0343
C3U C12U C82G | ≤ 0.026
U4C C34G C82U | 0.179
C5G G7U C11G | ≤ 0.026
U4A A23G | 0.288
C5G G59A A62C | ≤ 0.026
C5A A23C A31G G61A | ≤ 0.026
C3U C80U | 0.0737
U4A C11U C34U | ≤ 0.026
C5G A13G G78U | ≤ 0.026
C3U U22C | 0.304
C3U U22A | 0.169
U4C A23U A54G G59U G67C | ≤ 0.026
U4G G73C | 0.0291
U4G G73U | 0.0898
U4G C81U | 0.161
C3U C27G | 0.0543

Variant | nonsense suppression
U4C U17C | 1.04
C3U C29G C83G G88C | 0.993
C3U G6U U22G C81G | ≤ 0.026
C3U A54C | 0.079
U4C A9G G15A A30U | 0.0449
C5A G59C | ≤ 0.026
C3U C81U | 0.0941
C5A G18U U76C G86A | ≤ 0.026
U4G U57G | 0.0369
C3U G85A | 0.528
U4A U16G | 0.247
U4A U16A | 0.215
U4A U21A G66U | ≤ 0.026
C3U U4C A9C | 1.11
U4C A13C | 1.05
U4C A13G | 0.774
U4C A13U | 1.12
U4A A9G G73U C77G G86U | ≤ 0.026
U4C U35G G61A G78A C83A G86C | ≤ 0.026
C5A A14U A33C U55C | ≤ 0.026
U4A G19A A31U A62G | ≤ 0.026
C3U G32A G67U G69C | ≤ 0.026
U4A C11U | 0.0306
U4G G32A A33G | ≤ 0.026

Variant | nonsense suppression
C3U U63A | 0.12
U4C G86A | 1.09
U4C G86C | 0.162
C3U U4C | 0.859
U4C G61A | 1.25
U4C G61U | 1.02
U4C G61C | 0.86
U4A A14G | 0.0942
U4A A14U | 0.0276
U4G G18C A24G G61C C81A | 0.057
C5U C11U G66A | ≤ 0.026
C5G U55C U70C | ≤ 0.026
C5U C29U C34U A87C | ≤ 0.026
U4C U63G | 0.0946
U4C A9C G84A | 0.0602
C5U A87G | 0.0561
C5A U55C A89G | ≤ 0.026
U4A U17A U22C | 0.0499
U4C C27U | 0.792
C5A G61C | 0.0329
C5G G84U | 0.475
U4C U8G G65A | ≤ 0.026
U4A G67C C68U | ≤ 0.026
U4G G85C | 0.813

Variant | nonsense suppression
U4C C83U | 1.17
U4G A30U | 0.0386
U4G U20C A33G | 0.0309
C5U A30U | 0.138
U4A A13C | 0.294
U4A A13U | 0.18
U4G C75U | 1.1
U4C A31U U57G G88U | ≤ 0.026
U4G G59A | 0.0506
U4C C11A A33G A74U | ≤ 0.026
C5U C80G | ≤ 0.026
C3U U21G | 0.137
C3U U21A | 0.196
U4C U20C | 1.05
U4C A13G C83U | 0.334
U4G U22A | 0.216
U4G U22G | 0.492
U4G G61A | 0.189
U4G G61U | 0.804
U4C A13C A24U | 0.488
C3U U8G U58G C80A C82G G86C | ≤ 0.026
U4G C77U | 0.0723
U4G C77A | 0.0479
U4C G85A | 0.625

Variant | nonsense suppression
U4C C27U G61A | 0.205
U4A G7U U76A | ≤ 0.026
C3U G7A U17G | ≤ 0.026
C5U A62U G69C A87U | ≤ 0.026
U4C G15A | 0.746
C5U C75U | 0.0347
C5U C75A | 0.209
C5U A14G U55G | ≤ 0.026
C5A G19C A62G | ≤ 0.026
C5G G10C U57C | ≤ 0.026
U4C U57G | 0.0337
U4C U57A | 0.609
U4G U20G U22A | 0.21
U4G G18C G28A A74G | ≤ 0.026
C3U C34U | ≤ 0.026
C3U U4C C5G G7U U8A A9G G10C C12A U17A U57A | ≤ 0.026
U4A G61U | 0.194
C3U C75U | 0.539
U4C G59A | ≤ 0.026
C5A U8C | ≤ 0.026
C5A U8A | ≤ 0.026
C3U U76A | 0.0398
C3U U76C | 0.17
U4A U20C C83A | ≤ 0.026

Variant | nonsense suppression
U4C A54C | 1.01
C5A G78A | 0.0335
C5A G78C | ≤ 0.026
C5A G78U | 0.0303
U4C A13G C29U | 0.221
U4A C5G G59A | ≤ 0.026
C5A C27G G73A | ≤ 0.026
C5U A60C | 0.0867
C3U U57C G69A G73A G85A | ≤ 0.026
C5U C12G A13G C29A | ≤ 0.026
U4C U35A C83A | ≤ 0.026
C5G G78U | 0.0283
C3U U16G | 0.22
C3U U16A | 0.16
C5A A9C A24G G85A | ≤ 0.026
C5U A23G | 0.0405
C3U U20G | 0.194
U4A A30G | 0.0267
U4G G78U | 0.0997
C5A U8C A9U C80A | ≤ 0.026
C3U U21G G85C | 0.417
U4A U17A | 0.174
C5A A30G | 0.0272
U4C C29U | 1.03

Variant | nonsense suppression
U4C C29A | 1.11
U4G G7A | 0.0974
C3U U35G G61A | ≤ 0.026
C5G C12A G59U | ≤ 0.026
C5A U76C G86C | ≤ 0.026
U4C A87G | 1.1
U4C A87C | 0.197
C5A A24C | 0.0269
C5U A13C | 0.0679
C3U C77G | 0.0323
C5G G6A A33U U35G U70C | ≤ 0.026
U4G A23C G26U A62U G69C G84U | 0.116
U4G A23U A24C A33U G67A G84C A87G G88C | ≤ 0.026
U4C C12U | 0.745
U4A C11A A14U | ≤ 0.026
U4C G6U G28A | 0.427
U4C C34A | 0.0274
U4C C34G | 0.0649
U4C U35C G69C | ≤ 0.026
U4A U17G G69A G78U | ≤ 0.026
C5U A13G A14C | ≤ 0.026
C5U C83G | ≤ 0.026
U4G U63A | 0.199
